Test results published in ChEMBL document CHEMBL4229494, “Novel tertiary sulfonamides as potent anti-cancer agents” (Bioorg Med Chem, 2018).
Values after ≈ are worked out from the molar mass of the structure shown.

Experiments:
[1] = Inhibition of Wnt3A-induced Wnt transcription (unknown origin) expressed in HEK293 cells coexpressing TK-driven Rluc after 20 to 22 hrs by super-top flash reporter gene assay; assay type: cell-based; details: Homo sapiens
Method in brief: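 HEK-293 cells (DMEM, 10% FBS) were co-transfected with Super(8x)TOPflash, a Wnt3A expression vector and TK-driven Renilla luciferase. After 8 h at 37 °C, 5% CO2, cells were seeded at 25,000/well and treated at 1.6, 8, 40, 200, 1000 or 5000 nM, or with DMSO, for 20-22 h in triplicate. Firefly/Renilla luminescence was taken relative to DMSO, and IC50 was found by nonlinear regression.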

[2] = Solubility of the compound; assay type: physicochemical
[3] = Lipophilicity, log D of the compound at pH 3; assay type: physicochemical; details: buffer
[4] = Lipophilicity, log D of the compound at pH 7; assay type: physicochemical; details: buffer
MCF7 [5] = assay: Induction of apoptosis in human MCF7 cells after 24 hrs by caspase-Glo 3/7 reagent based luminescence assay; assay type: functional, cell-based; details: MCF7, 24 h
Method in brief: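 MCF-7 cells were plated at 25,000/well (DMEM, 10% FBS) and grown 24 h, then treated at 1.6 nM–5 µM or with DMSO for 24 h. Caspase 3/7 activity was read by Caspase-Glo 3/7 luminescence. Triplicate signals relative to DMSO were analysed by nonlinear regression.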

MDA-MB-231 [6] = assay: Antiproliferative activity against human MDA-MB-231 cells after 24 hrs by SYBR green dye based fluorescence assay; assay type: functional, cell-based; details: MDA-MB-231, 24 h
Method in brief: (§1)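 Cells were plated at 500/well in DMEM/10% FBS and allowed to attach for 24 h at 37 °C, 5% CO2. They were then exposed to 1.6 nM–5 µM or DMSO. One plate was harvested every 24 h over 7 days and frozen at -20 °C. DNA was quantified by SYBR Green fluorescence (Ex495/Em535). Triplicate values relative to DMSO went to nonlinear regression for IC50.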

MCF7 [7] = assay: Antiproliferative activity against human MCF7 cells after 24 hrs by SYBR green dye based fluorescence assay; assay type: functional, cell-based; details: MCF7, 24 h; method in brief: as §1
MDA-MB-231 [8] = assay: Antitumor activity against human MDA-MB-231 cells xenografted in athymic nude mouse assessed as decrease in tumor volume at 5 mg/kg, ip administered per week for 16 days relative to control; assay type: functional; parameters: scale not given: the % may be the effect or the level left

## O=S(=O)(c1ccc(N2CCC=N2)cc1)N1CCCc2ccccc21
[1]
  IC50: 0.015 µM
[2]
  solubility: 19 µM (≈ 6.49 µg/mL)
[3]
  logD: 1.5
[4]
  logD: 2.9

## O=C1CCCN1c1ccc(S(=O)(=O)N2CCCc3cc(C(F)(F)F)ccc32)cc1
[1]
  IC50: 0.054 µM

## O=C1CCCN1c1ccc(S(=O)(=O)N2CCCc3ccccc32)cc1
MCF7 [5]
  EC50: 0.023 µM
[1]
  IC50: 0.025 µM
MDA-MB-231 [6]
  IC50: 0.015 µM
MCF7 [7]
  IC50: 0.017 µM
[2]
  solubility: 7.8 µM (≈ 2.78 µg/mL)
[3]
  logD: 2.5
[4]
  logD: 2.5

## O=C1CCCN1c1ccc(S(=O)(=O)N2CCCc3ncccc32)cc1
[1]
  IC50: > 5 µM

## COc1cccc2c1C(=O)c1c(O)c3c(c(O)c1C2=O)C[C@@](O)(C(=O)CO)C[C@@H]3O[C@H]1C[C@H](N)[C@H](O)[C@H](C)O1 [DOXORUBICIN]
MDA-MB-231 [8]
  Activity: 84.3%

## CN1CCN(S(=O)(=O)c2ccc(N3CCCC3)cc2)c2ccccc21
MCF7 [5]
  EC50: 0.006 µM
[1]
  IC50: 0.007 µM
MDA-MB-231 [6]
  IC50: 0.016 µM
MCF7 [7]
  IC50: 0.004 µM

## O=C1CCCN1c1ccc(S(=O)(=O)N2CCNc3ccccc32)cc1
[1]
  IC50: > 5 µM

## COc1ccc2c(c1)N(C)CCN2S(=O)(=O)c1ccc(N2CCCC2=O)cc1
MCF7 [5]
  EC50: 0.046 µM
[1]
  IC50: 0.017 µM
MDA-MB-231 [6]
  IC50: 0.014 µM
MCF7 [7]
  IC50: 0.014 µM
[2]
  solubility: 69.6 µM (≈ 27.9 µg/mL)
[3]
  logD: 2.9
[4]
  logD: 3

## O=C1CCCN1c1ccc(S(=O)(=O)N2CCc3ccccc32)cc1
[1]
  IC50: > 5 µM

## CC1CCc2ccccc2N1S(=O)(=O)c1ccc(N2CCCC2=O)cc1 (racemic)
[1]
  IC50: 0.011 µM

## O=C1CCCN1c1ccc(C(=O)N2CCCc3ccccc32)cc1
[1]
  IC50: > 5 µM

## CC1CN(C)c2ccccc2N1S(=O)(=O)c1ccc(N2CCCC2=O)cc1 (racemic)
[1]
  IC50: 0.009 µM
[2]
  solubility: 23.1 µM (≈ 8.9 µg/mL)
[3]
  logD: 3.3
[4]
  logD: 3.6

## O=C1CCCCN1c1ccc(S(=O)(=O)N2CCCc3ccccc32)cc1
[1]
  IC50: > 5 µM

## CN1CCN(S(=O)(=O)c2ccc(N3CCC=N3)cc2)c2ccccc21
MCF7 [5]
  EC50: 0.005 µM
[1]
  IC50: 0.018 µM
MDA-MB-231 [6]
  IC50: 0.013 µM
MCF7 [7]
  IC50: 0.007 µM

## COc1ccc2c(c1)CCCN2S(=O)(=O)c1ccc(N2CCCC2=O)cc1
MCF7 [5]
  EC50: 0.016 µM
[1]
  IC50: 0.006 µM
MDA-MB-231 [6]
  IC50: 0.02 µM
MCF7 [7]
  IC50: 0.025 µM
